The values below come from ChEMBL document CHEMBL1828498, “Identification and characterization of a novel integrin-linked kinase inhibitor” (J Med Chem, 2011).

The source made the active and inactive calls. The rule behind the calls is not given here.

Series [1] relates to PC-3. As to the kind of experiment: Induction of autophagy in human PC3 cells expressing Atg5 siRNA assessed as LC3-II conversion by Western blot analysis. Type of series: functional, cell-based. An outline of the steps:
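Transient Atg5 siRNA transfection of PC-3 by electroporation, cells used 48 h later, then treated. LC3-II conversion detected by immunoblot: SDS lysis, antibody 1:1000 at 4°C for 2 h, ECL. Representative of three independent experiments.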

The target in series [2] is Tyrosine-protein kinase ZAP-70 (Homo sapiens) (UniProt P43403). As to the kind of experiment: Inhibition of ZAP70 at 5 uM assessed as remaining activity.
Series [3] relates to PC-3. As to the kind of experiment: Suppression of tumor growth in human PC3 cells xenografted in nude mouse at 25 mg/kg/day, po administered for 35 days relative to control. Type of series: functional. An outline of the steps: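 Male NCr athymic nude mice, s.c. 0.5 × 10^6 PC-3 cells in 50% Matrigel; established tumors randomized (n=6) to daily oral gavage in 0.5% methylcellulose/0.1% Tween 80 in water, 10 μL/g, 35 days; weekly caliper volume = width² × length × 0.52; mean ± SEM, ANOVA or t-test.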
For orientation: In xenograft studies the graft and the host belong to different species.

The subject of series [4] is SK-BR-3. The series is described as follows: Reduction in EGFR mRNA expression in human SKBR3 cells after 24 hrs by RT-PCR analysis. Type of series: functional, cell-based. The gist of the method:
(§1)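 PC-3, PC-3/CA-ILK, SKBR3 and SKBR3/CA-ILK cells treated 24 h in 5% FBS medium; total RNA from 1 × 10^6 cells by Trizol, 1 μg reverse-transcribed, then PCR with gene-specific primers and β-actin reference.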

The target in series [5] is Rapamycin-insensitive companion of mTOR (Homo sapiens) (UniProt Q6R327). The series is described as follows: Inhibition of mTORC2 in human MDA-MB-231 cells assessed as SGK1 phosphorylation by Western blot analysis. It is filed as cell-based. An outline of the steps:
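Cells exposed 24 h in 5% FBS medium, final DMSO 0.1%; lysed in 1% SDS/10 mM EDTA/50 mM Tris pH 8.1, equal protein on SDS-PAGE, nitrocellulose, primary antibody 1:1000 at 4°C for 2 h, HRP secondary 1:5000, ECL detection; blots representative of three independent experiments.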
For orientation: Immunoblotting shows a protein as a band on a membrane.

Series [6] concerns the target T1, Scaffold protein ILK (Homo sapiens) (UniProt Q13418).
T1 sequence (whole entry): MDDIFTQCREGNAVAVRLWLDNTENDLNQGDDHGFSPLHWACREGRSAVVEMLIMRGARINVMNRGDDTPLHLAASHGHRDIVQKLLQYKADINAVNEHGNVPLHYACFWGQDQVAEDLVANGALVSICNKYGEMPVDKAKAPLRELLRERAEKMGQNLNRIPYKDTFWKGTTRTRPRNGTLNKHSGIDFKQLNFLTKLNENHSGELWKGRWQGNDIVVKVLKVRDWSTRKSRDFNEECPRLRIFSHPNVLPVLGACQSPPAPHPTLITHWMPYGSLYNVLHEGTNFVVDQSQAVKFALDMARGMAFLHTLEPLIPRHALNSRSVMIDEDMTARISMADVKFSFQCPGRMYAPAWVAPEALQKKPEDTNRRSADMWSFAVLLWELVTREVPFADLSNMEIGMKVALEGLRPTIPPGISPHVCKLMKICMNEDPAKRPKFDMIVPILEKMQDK
As to the kind of experiment: Inhibition of ILK in human PC3 cells expressing constitutively active ILK assessed as decrease in phosphorylated p38 concentration by Western blot analysis. Type of series: cell-based. To be noted: PC-3. The gist of the method: (§2)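 Stable PC-3 clones expressing GFP-CA-ILK (G418 250 μg/mL selection, GFP sorting) treated 24 h in 5% FBS medium. Phospho-ERK1/2 and phospho-p38 detected by immunoblot with ECL. Representative of three experiments.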

For series [7], the system named is PC-3. As to the kind of experiment: Induction of apoptosis in human PC3 cells assessed as PARP cleavage by Western blot analysis. It is filed as functional, cell-based. An outline of the steps: (§3)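 PC-3 cells treated 24 h in 5% FBS medium. Lysed in 1% SDS/10 mM EDTA/50 mM Tris pH 8.1, equal protein on SDS-PAGE, primary antibody 1:1000 at 4°C for 2 h, HRP secondary, ECL detection. Read-outs PARP cleavage and LC3-II conversion; blots representative of three experiments.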

The test system of a further series is Mus musculus. The series is described as follows: Toxicity in nude mouse assessed as weight loss at 50 mg/kg, po administered for 35 days. Type of series: organism-based. More on the design: dose 50 mg/kg, route oral. The note with it: in vivo, 840 h. An outline of the steps:
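Male NCr nude mice bearing s.c. PC-3 tumors, dosed once daily by oral gavage in 0.5% methylcellulose/0.1% Tween 80 vehicle, 10 μL/g, for 35 days; body weight recorded weekly.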

Series [8] deals with PC-3. As to the kind of experiment: Reduction in YB-1 concentration in human PC3 cells after 24 hrs by Western blot analysis. It is filed as functional, cell-based. The gist of the method: (§4)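 PC-3 versus stable PC-3/CA-ILK, or SKBR3 versus transient SKBR3/CA-ILK (electroporation, used 48 h after), treated 24 h in 5% FBS medium; immunoblotting with ECL; representative of three experiments.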

In series [9] the test system is PC-3. The series is described as follows: Induction of autophagy in human PC3 cells assessed as LC3-II conversion by Western blot analysis. It is filed as functional, cell-based. The gist of the method:
as §3

The test system of series [10] is PC-3. The series is described as follows: Induction of change in cell cycle distribution in human PC3 cells up to 2 uM after 48 hrs by flow cytometry. It is filed as functional, cell-based. An outline of the steps: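 Treated PC-3 cells harvested, fixed in 100% ethanol, stained 30 min at 37°C in the dark with 80 μg/mL PI, 100 μg/mL RNase, 0.1% Triton X-100. Phase distribution by flow cytometry. Mean ± SD, n = 3. Methods give 48 h exposure; the figure legend gives 24 h in 5% FBS.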
Background: Flow cytometry measures light scatter and fluorescence of single cells or particles in a stream.

Series [11] concerns the target T1, Scaffold protein ILK (Homo sapiens). As to the kind of experiment: Inhibition of ILK in human PC3 cells expressing constitutively active ILK assessed as decrease in phosphorylated ERK1/2 concentration by Western blot analysis. It is filed as cell-based. To be noted: PC-3. The gist of the method:
as §2

In series [12] the test system is PC-3. As to the kind of experiment: Induction of apoptosis in human PC3 cells assessed as late apoptotic cells at 4 uM by annexin V/PI staining (reference value: 9.8%). Type of series: functional.
Series [13] deals with Proto-oncogene tyrosine-protein kinase ROS (Homo sapiens) (UniProt P08922). The series is described as follows: Inhibition of Ros at 5 uM assessed as remaining activity.
Series [14] concerns SK-BR-3. The series is described as follows: Antiproliferative activity against human SKBR3 cells assessed as suppression of cell viability by MTT assay. It is filed as functional, cell-based. The gist of the method: (§5)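 Cancer lines seeded 5000/well and nonmalignant PrEC/MEC 8000/well in 10% FBS, 24 h before treatment. Compound exposure 24 h in 5% FBS medium, 0.1% final DMSO. MTT (0.25 mg/mL) for 1 h at 37°C, dye solubilized in DMSO, absorbance read at 570 nm. Mean ± SD, n = 6.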

The subject of series [15] is PC-3. The series is described as follows: Reduction in HER2 concentration in human PC3 cells expressing constitutively active ILK after 24 hrs by Western blot analysis. Type of series: functional, cell-based. The gist of the method:
as §4

The subject of series [16] is PC-3. As to the kind of experiment: Reduction in HER2 mRNA expression in human PC3 cells after 24 hrs by RT-PCR analysis. Type of series: functional, cell-based. The gist of the method:
as §1

The subject of the next series is PrEC. As to the kind of experiment: Antiproliferative activity against human PrEC cells at 1 to 5 uM by MTT assay. Type of series: cell-based. An outline of the steps:
as §5

The target of series [17] is Proto-oncogene tyrosine-protein kinase Src (Homo sapiens) (UniProt P12931). The series is described as follows: Inhibition of cSRC at 5 uM assessed as remaining activity.
Series [18] concerns SK-BR-3. As to the kind of experiment: Reduction in YB-1 concentration in human SKBR3 cells expressing constitutively active ILK after 24 hrs by Western blot analysis. Type of series: functional, cell-based. An outline of the steps: as §4
In another series the test system is LNCaP. As to the kind of experiment: Antiproliferative activity against human LNCAP cells assessed as suppression of cell viability by MTT assay. It is filed as functional, cell-based. The gist of the method:
as §5

Chain of Proto-oncogene tyrosine-protein kinase Src (Homo sapiens) (P12931 2-536 limits assumed): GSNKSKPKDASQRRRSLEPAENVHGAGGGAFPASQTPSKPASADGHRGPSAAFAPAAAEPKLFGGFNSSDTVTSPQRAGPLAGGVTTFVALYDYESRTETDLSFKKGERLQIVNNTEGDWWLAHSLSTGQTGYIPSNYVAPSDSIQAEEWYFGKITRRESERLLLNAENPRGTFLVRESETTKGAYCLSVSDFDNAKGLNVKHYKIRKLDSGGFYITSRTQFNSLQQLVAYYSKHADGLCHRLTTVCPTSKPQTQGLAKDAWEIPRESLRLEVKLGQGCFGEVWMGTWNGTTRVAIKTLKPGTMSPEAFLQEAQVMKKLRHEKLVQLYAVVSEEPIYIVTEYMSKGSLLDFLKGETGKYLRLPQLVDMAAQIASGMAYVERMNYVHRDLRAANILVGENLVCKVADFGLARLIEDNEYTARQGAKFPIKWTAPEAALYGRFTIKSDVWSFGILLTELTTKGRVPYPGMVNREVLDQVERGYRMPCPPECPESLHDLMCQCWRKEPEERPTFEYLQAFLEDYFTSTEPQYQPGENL
Chain of Rapamycin-insensitive companion of mTOR (Homo sapiens) (Q6R327 whole entry): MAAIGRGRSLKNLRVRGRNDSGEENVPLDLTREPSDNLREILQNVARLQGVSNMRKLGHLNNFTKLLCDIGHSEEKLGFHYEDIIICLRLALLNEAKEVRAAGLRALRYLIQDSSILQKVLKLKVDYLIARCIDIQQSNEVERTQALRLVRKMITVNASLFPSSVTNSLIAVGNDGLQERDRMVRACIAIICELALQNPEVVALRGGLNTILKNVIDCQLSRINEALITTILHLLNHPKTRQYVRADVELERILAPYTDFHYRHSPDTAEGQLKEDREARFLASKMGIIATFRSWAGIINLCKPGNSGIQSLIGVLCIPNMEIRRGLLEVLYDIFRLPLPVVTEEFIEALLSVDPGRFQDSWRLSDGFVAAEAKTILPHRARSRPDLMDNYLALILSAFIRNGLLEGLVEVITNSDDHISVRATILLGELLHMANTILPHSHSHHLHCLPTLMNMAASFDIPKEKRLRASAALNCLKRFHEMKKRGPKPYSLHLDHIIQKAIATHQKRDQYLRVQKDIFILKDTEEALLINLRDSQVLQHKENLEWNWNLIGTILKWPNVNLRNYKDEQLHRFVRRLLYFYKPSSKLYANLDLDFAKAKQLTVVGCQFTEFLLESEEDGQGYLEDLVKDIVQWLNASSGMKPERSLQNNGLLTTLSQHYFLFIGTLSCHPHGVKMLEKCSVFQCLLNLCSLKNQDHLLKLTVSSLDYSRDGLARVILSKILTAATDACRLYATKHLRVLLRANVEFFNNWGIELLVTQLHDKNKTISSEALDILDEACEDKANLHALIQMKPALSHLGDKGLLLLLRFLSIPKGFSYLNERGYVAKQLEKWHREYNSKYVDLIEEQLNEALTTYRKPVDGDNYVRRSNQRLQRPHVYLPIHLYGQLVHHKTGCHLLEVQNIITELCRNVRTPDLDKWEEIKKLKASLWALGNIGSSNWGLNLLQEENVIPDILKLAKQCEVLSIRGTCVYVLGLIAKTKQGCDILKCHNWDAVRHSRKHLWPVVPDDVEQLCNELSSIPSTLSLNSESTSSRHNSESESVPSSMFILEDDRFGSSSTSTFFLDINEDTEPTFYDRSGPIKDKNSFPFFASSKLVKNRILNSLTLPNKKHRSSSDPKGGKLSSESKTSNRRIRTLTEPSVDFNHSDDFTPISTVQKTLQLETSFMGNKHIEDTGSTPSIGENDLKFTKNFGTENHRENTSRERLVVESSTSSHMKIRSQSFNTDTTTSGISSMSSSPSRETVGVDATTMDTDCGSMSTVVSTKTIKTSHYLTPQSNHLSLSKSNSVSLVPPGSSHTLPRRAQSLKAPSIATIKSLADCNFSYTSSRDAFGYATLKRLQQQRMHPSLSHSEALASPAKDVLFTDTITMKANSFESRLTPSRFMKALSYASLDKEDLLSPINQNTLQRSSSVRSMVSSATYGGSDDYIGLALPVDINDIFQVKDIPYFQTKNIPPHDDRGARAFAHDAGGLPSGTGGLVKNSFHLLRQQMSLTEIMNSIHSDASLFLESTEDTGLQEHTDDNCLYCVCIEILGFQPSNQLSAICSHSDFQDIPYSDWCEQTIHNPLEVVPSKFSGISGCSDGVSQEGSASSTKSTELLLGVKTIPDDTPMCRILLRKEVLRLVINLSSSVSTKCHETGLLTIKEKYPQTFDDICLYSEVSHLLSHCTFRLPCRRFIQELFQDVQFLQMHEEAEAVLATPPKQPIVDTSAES
Chain of Proto-oncogene tyrosine-protein kinase ROS (Homo sapiens) (P08922 whole entry): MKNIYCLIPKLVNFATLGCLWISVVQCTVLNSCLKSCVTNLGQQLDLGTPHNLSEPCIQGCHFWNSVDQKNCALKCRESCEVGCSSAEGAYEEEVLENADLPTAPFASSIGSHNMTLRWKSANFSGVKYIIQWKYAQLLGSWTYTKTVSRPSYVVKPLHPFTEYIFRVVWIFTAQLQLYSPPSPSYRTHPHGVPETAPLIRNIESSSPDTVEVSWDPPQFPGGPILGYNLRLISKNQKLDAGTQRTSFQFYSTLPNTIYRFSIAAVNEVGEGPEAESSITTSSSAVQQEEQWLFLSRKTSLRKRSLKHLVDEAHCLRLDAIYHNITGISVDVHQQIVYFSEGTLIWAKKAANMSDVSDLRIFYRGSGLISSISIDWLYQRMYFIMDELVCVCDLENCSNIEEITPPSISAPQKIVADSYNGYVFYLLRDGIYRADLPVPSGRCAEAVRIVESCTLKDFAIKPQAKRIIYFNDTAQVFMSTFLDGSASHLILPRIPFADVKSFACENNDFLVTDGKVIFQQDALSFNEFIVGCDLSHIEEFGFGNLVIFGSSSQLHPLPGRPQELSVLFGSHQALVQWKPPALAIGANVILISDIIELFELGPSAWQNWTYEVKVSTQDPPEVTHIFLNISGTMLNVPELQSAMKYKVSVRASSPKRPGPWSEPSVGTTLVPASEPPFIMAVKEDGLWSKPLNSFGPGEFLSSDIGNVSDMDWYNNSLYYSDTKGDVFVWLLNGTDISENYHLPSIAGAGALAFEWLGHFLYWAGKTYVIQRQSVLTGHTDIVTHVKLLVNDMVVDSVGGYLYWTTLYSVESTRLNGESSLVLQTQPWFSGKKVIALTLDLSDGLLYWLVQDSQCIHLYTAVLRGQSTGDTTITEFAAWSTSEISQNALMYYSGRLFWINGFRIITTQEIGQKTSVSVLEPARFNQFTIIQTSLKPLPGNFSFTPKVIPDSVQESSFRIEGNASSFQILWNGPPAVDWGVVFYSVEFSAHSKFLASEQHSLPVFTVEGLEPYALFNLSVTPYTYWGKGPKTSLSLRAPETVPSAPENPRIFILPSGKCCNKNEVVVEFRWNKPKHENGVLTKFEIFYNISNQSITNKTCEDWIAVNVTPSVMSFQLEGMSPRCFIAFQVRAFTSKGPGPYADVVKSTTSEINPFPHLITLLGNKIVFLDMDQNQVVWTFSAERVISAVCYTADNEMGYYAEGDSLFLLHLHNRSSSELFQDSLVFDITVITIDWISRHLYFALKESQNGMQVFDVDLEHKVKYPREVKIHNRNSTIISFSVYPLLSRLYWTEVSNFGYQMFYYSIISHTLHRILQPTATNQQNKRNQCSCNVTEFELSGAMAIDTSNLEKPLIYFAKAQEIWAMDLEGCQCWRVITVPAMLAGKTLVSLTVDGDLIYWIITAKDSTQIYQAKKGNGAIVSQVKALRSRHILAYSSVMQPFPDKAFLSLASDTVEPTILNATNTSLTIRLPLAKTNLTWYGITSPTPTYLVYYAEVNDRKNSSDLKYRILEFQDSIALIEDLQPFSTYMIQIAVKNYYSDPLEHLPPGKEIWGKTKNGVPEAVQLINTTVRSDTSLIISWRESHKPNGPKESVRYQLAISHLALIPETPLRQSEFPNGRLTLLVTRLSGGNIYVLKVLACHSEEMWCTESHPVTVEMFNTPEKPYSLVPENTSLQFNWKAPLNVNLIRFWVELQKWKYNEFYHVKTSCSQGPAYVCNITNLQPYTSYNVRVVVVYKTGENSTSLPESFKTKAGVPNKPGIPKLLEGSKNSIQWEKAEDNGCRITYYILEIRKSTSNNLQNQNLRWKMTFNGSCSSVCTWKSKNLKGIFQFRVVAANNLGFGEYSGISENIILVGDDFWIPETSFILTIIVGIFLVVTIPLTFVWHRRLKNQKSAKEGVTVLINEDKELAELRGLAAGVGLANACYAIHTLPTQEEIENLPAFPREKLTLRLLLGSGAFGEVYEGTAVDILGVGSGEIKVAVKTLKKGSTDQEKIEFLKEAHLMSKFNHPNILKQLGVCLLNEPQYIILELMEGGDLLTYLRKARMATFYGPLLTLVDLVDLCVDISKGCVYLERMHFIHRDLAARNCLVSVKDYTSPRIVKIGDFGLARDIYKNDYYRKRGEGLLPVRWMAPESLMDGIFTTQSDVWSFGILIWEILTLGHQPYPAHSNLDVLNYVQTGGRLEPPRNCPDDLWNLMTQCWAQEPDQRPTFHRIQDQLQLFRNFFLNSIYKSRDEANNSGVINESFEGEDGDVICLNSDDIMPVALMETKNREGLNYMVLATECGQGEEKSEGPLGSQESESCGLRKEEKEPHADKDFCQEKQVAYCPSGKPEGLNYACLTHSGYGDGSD

Take `CNC(=O)CCc1cc(-c2ccc(-c3ccc(C(F)(F)F)cc3)cc2)n(-c2ccc(N3CCNCC3)cc2)n1`: the result with PC-3 [1], in the series with PC-3 [10], in the series on PC-3 [15] and with SK-BR-3 [18] was inactive. In addition, the Activity in series [2] is 104%; in the series on PC-3 [3] it was 48%; with SK-BR-3 [4] it was “Dose-dependent effect”; in the series on PC-3 [7] it was “Dose-dependent effect”; in the series on Mus musculus it was “Non-toxic”; in the series on PC-3 [8] it was “Dose-dependent effect”. Besides, the Activity entry was “Dose-dependent effect” in the series on PC-3 [9]; 19.1% with PC-3 [12]; 103% in series [13]; “Dose-dependent effect” in the series on PC-3 [16]; 91% in series [17]. Moreover, the inhibition result in series [5], in series [6] and in series [11] was “inactive” in each case. Further, the half-maximal inhibitory concentration (IC50) – broadly, the concentration at which inhibition is half-maximal – with SK-BR-3 [14] is 1800 nM; in the series with LNCaP, 1600 nM. Besides, the “inhibition (INH)” value in the series with PrEC is on record as “Not Active”.
